Screening data: PubChem BioAssay, several laboratories
The list is not random: actives were taken first. Their share in the collection is about 1.1%.
Calpain2 inh: inhibitors of pig calpain II, primary screen, biochemical, fluorogenic peptide substrate, 1536-well. purified calpain II, 30 min. inhibition, % at 16 µM. 220,000 tested, 0.37% active. AID 1236, 2008;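 active = inhibition above about 50%, limit read from the data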
RBBP9 inh: human RBBP9 inhibitors, primary screen, biochemical, fluorescence polarization, FP-Rh probe, HTS. Serine hydrolase RBBP9 (Homo sapiens), O75884. inhibition, % at 7.94 µM. 220,000 tested, 0.2% active. recombinant RBBP9. AID 1515, 2009;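 active = inhibition above the campaign mean of all tested compounds plus 3 SD, cut at about 14% in these data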;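 also: plate controls were DMSO wells with RBBP9 for no effect and wells lacking RBBP9 protein for full effect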
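Measured by: FP readout at 525/598 nm; material: recombinant human RBBP9; also added: Serine-hydrolase probe FP-Rh, 375 nM pre-mixing; medium: Tris buffer pH 8.0, NaCl, Pluronic; replication: one well per compound; doses: one concentration, 7.94 µM nominal, 0.794% DMSO; timing: preincubation 30 min plus labeling 45 min at 25 °C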
Furin inh: human furin inhibitors, primary screen, biochemical, fluorescence intensity; P09958; purified furin, fluorogenic substrate cleavage; inhibition, % at 20 µM or 30 µM; 220,000 tested, 0.061% active; in the data active = inhibition above about 25%
Target sequence (P09958 108-714 limits assumed): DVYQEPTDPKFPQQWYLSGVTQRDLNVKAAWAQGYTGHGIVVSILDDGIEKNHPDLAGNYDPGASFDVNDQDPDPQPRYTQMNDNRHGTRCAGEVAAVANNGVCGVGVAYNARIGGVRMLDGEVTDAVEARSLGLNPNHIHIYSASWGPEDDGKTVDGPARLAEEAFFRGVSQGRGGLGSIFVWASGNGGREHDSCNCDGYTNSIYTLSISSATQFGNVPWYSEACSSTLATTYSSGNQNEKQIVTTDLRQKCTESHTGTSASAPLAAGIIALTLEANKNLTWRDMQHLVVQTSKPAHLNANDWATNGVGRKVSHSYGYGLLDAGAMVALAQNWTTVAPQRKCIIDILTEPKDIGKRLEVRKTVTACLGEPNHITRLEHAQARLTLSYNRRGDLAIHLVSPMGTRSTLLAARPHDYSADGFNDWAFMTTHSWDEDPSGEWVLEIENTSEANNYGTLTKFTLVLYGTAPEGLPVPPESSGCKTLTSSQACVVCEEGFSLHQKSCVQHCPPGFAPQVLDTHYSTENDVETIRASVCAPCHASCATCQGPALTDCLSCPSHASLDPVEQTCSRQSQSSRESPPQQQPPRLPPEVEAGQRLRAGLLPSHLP
NCF1 inh: p47phox/p22phox peptide binding inhibitors, primary screen, biochemical, uHTS, NADPH oxidase regulatory subunit. inhibition, % at 24.7 µM. fluorescence polarization, 2 h. 220,000 tested, 0.53% active. AID 1274, 2008. Neutrophil cytosol factor 1 (Homo sapiens), P14598;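 active = inhibition above about 30%, limit read from the data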;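 also: 0% = p47phox with labelled peptide and 100% = labelled peptide alone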
* = called active by the depositor.

What do the screens show for `Cc1ccc2nc(NC(=O)CN(C)S(=O)(=O)c3cccc4nsnc34)sc2c1`?
Calpain2 inh: 53.3*; RBBP9 inh: -4.7; Furin inh: -0.3; NCF1 inh: -1.6

How did CCCNS(=O)(=O)c1ccc(OC)c(Cl)c1Cl do in these assays?
Calpain2 inh: 23.2; RBBP9 inh: -1.7; Furin inh: 3.9; NCF1 inh: 30.4*

Results for Cn1nc(-c2ccccc2)c(CSc2ccccc2Cl)c1Cl ?
Calpain2 inh: 1.1; RBBP9 inh: -5.0; Furin inh: -10.8; NCF1 inh: 34.2*

What do the screens show for `Cc1cc(O)c(C=O)c2c1C(=O)Oc1c(CO)c(O)c3c(c1O2)C(O)OC3=O` (stereo not drawn)?
Calpain2 inh: 24.9; RBBP9 inh: 31.6*; Furin inh: -16.6; NCF1 inh: -24.8

What do the screens show for `CCOc1ccc(OCc2ccc(C(=O)N3CCCC(C)C3)cc2)cc1` (stereo not drawn)?
Calpain2 inh: 70.7*; RBBP9 inh: -4.0; Furin inh: -16.3; NCF1 inh: -22.0

Results for Cc1cnc([N+](=O)[O-])n1CCOC(=O)NC(=O)c1ccc(C(F)(F)F)cc1 ?
Calpain2 inh: -31.8; RBBP9 inh: -0.4; Furin inh: -15.0; NCF1 inh: 0.8

What do the screens show for `COc1ccc(Nc2cc(C(=O)NCCCN3CCN(C)CC3)c3ccccc3n2)cc1OC`?
Calpain2 inh: -18.8; RBBP9 inh: -1.3; Furin inh: 4.0; NCF1 inh: 72.7*

Results for Cc1nnc(NC(=O)C2CCCO2)s1 (stereo not drawn) ?
Calpain2 inh: 11.2; RBBP9 inh: 3.6; Furin inh: -17.8; NCF1 inh: -67.4

Results for Cc1ccccc1NC(=O)COC(=O)CCc1ccccc1 ?
Calpain2 inh: 63.9*; RBBP9 inh: -7.6; Furin inh: -34.4; NCF1 inh: -4.6

How did CC1(C)CC(=O)C(C=Nc2ccccc2)=C(O)C1 do in these assays?
Calpain2 inh: 8.1; RBBP9 inh: 8.0; Furin inh: 11.1; NCF1 inh: -2.4

Results for Cc1ccnc(NC(=O)CN(C)S(=O)(=O)c2cccc3nsnc23)c1 ?
Calpain2 inh: 5.2; RBBP9 inh: -7.2; Furin inh: -21.3; NCF1 inh: -5.9

What do the screens show for `COC(=O)Nc1ccc(S(=O)(=O)N2CCCC(C(=O)O)C2)cc1` (stereo not drawn)?
Calpain2 inh: -16.9; RBBP9 inh: -2.7; Furin inh: -25.7; NCF1 inh: -0.5

How did COCCNCC(=O)Nc1ccc(OC(F)(F)F)cc1 do in these assays?
Calpain2 inh: -26.4; RBBP9 inh: -8.7; Furin inh: -25.4; NCF1 inh: -9.8

How did CN1CCN(CCC(=O)Nc2ccccc2Cl)CC1 do in these assays?
Calpain2 inh: 18.9; RBBP9 inh: -5.5; Furin inh: -21.4; NCF1 inh: 0.7

What do the screens show for `O=C(c1cccs1)N1CCc2c([nH]c3ccccc23)C1c1ccc(Cl)cc1` (stereo not drawn)?
Calpain2 inh: -38.0; RBBP9 inh: -8.8; Furin inh: -14.4; NCF1 inh: 31.5*

What do the screens show for `Cc1nc2ccc(S(=O)(=O)NC(C(=O)NCc3ccco3)C(C)C)cc2s1` (stereo not drawn)?
Calpain2 inh: 10.9; RBBP9 inh: -1.0; Furin inh: -27.7; NCF1 inh: 121.2*

Results for Cc1ccc(NC(=O)c2ccc(C(C)(C)C)cc2)cc1-n1cnnn1 ?
Calpain2 inh: 62.1*; RBBP9 inh: 2.2; Furin inh: -25.9; NCF1 inh: -6.7

What do the screens show for `Cc1ccc2nc(SCc3cn4cccnc4n3)[nH]c2c1`?
Calpain2 inh: -13.8; RBBP9 inh: 5.7; Furin inh: -3.5; NCF1 inh: -4.4

Results for CC(C)(C)c1ccc(C(=O)N2CCNCC2)cc1 ?
Calpain2 inh: -7.5; RBBP9 inh: -9.2; Furin inh: -5.3; NCF1 inh: 38.0*

Results for COCCn1c(CN2CCN(C)CC2)nc2c1c(=O)n(C)c(=O)n2C ?
Calpain2 inh: 85.1*; RBBP9 inh: -7.1; Furin inh: -9.1; NCF1 inh: -1.9

How did O=C(Cc1ccc([N+](=O)[O-])cc1)Nc1ccc(Cl)cc1 do in these assays?
Calpain2 inh: -71.7; RBBP9 inh: -3.1; Furin inh: -24.5; NCF1 inh: 76.9*

What do the screens show for `Nc1n[nH]c(N)c1N=Nc1ccc(F)cc1`?
Calpain2 inh: 50.8*; RBBP9 inh: -10.3; Furin inh: 5.8; NCF1 inh: 6.4

What do the screens show for `C=CCNC(=S)N/N=C/c1ccc(C(C)(C)C)cc1`?
Calpain2 inh: 64.3*; RBBP9 inh: -4.7; Furin inh: 3.9; NCF1 inh: 3.1

Results for Cn1c(NCc2ccco2)nc2c1c(=O)n(Cc1ccc(Cl)cc1)c(=O)n2C ?
Calpain2 inh: 46.5; RBBP9 inh: -6.5; Furin inh: -12.7; NCF1 inh: -10.2

How did CCOC(=O)Nc1ccc(S(=O)(=O)NCc2ccccc2)cc1 do in these assays?
Calpain2 inh: -22.3; RBBP9 inh: -5.9; Furin inh: -27.1; NCF1 inh: 38.1*

How did O=C(Cc1ccc(Br)cc1)Nc1ncc([N+](=O)[O-])s1 do in these assays?
Calpain2 inh: 8.3; RBBP9 inh: -16.1; Furin inh: -13.4; NCF1 inh: -11.8

How did c1cncc(-c2nc(NCc3ccco3)c3ccccc3n2)c1 do in these assays?
Calpain2 inh: -30.8; RBBP9 inh: -7.2; Furin inh: -15.8; NCF1 inh: -8.5

Results for C/C(=N/NS(=O)(=O)c1ccc(Cl)cc1)c1cccc(NC(=O)c2ccc(Cl)cc2Cl)c1 ?
Calpain2 inh: -4.1; RBBP9 inh: -6.0; Furin inh: -15.9; NCF1 inh: 30.8*

Results for CCOc1ccc(NC(c2ccccn2)c2oc(CO)cc(=O)c2O)cc1 (stereo not drawn) ?
Calpain2 inh: 26.0; RBBP9 inh: 4.7; Furin inh: -18.2; NCF1 inh: 47.8*

Results for O=S(=O)(Nc1ccncc1Cl)c1cc(Cl)ccc1Cl ?
Calpain2 inh: 24.1; RBBP9 inh: 9.8; Furin inh: -12.0; NCF1 inh: -7.3

Results for CN(C)c1ccc(N=Cc2nc(-c3ccccc3)oc2O)cc1 ?
Calpain2 inh: -15.8; RBBP9 inh: -4.7; Furin inh: -23.4; NCF1 inh: 58.4*

Results for COc1ccc(-c2csc(NC(=O)COC(=O)C3=COCCO3)n2)cc1 ?
Calpain2 inh: -16.9; RBBP9 inh: -5.0; Furin inh: -18.3; NCF1 inh: -6.8

What do the screens show for `Fc1ccc(CNc2nc(-c3ccccc3)nc3ccccc23)cc1`?
Calpain2 inh: 54.5*; RBBP9 inh: -26.5; Furin inh: 8.3; NCF1 inh: -26.8

Results for COc1ccc(/C=C/C(=O)Oc2cc(O)cc(O)c2)cc1 ?
Calpain2 inh: 2.9; RBBP9 inh: -4.8; Furin inh: -7.3; NCF1 inh: -5.9

How did Cc1c(N(C)C(=O)c2ccco2)c(=O)n(-c2ccccc2)n1C do in these assays?
Calpain2 inh: 39.1; RBBP9 inh: -1.4; Furin inh: -21.7; NCF1 inh: -15.3

How did COc1ccc(Cl)cc1NC(=S)N(CCN1CCOCC1)C1CCN(C(C)=O)CC1 do in these assays?
Calpain2 inh: -16.8; RBBP9 inh: -3.4; Furin inh: -25.4; NCF1 inh: 0.4
